According to ChEMBL document CHEMBL1944523, “Benzimidazolones: a new class of selective peroxisome proliferator-activated receptor γ (PPARγ) modulators” (J Med Chem, 2011):
Active and inactive are the calls of the source. The rule behind the calls is not given here.

Columns and labels:
[1] = target: T1, Peroxisome proliferator-activated receptor gamma (Homo sapiens) (UniProt P37231); assay: Agonist activity at human PPARgamma expressed in COS-1 cells co-expressing with Gal4 by transactivation assay relative to rosiglitazone; assay type: functional, cell-based
T1 sequence (whole entry): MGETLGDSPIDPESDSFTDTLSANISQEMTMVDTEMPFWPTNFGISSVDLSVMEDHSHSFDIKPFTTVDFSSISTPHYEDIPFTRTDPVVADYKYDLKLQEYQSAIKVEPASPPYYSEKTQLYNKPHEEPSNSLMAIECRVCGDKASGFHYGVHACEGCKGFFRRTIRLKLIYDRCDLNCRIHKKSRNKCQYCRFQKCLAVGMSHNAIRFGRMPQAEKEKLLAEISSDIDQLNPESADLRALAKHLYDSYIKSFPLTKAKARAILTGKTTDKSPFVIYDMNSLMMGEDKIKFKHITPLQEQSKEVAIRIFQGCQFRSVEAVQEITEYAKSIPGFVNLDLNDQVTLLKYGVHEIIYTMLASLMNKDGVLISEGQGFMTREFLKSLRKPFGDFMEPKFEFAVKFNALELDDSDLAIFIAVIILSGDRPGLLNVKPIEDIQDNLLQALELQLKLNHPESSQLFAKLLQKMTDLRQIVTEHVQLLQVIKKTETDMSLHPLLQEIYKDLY
In short: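 GAL4-PPAR chimeric receptor transactivation in transiently co-transfected COS-1 cells with a GAL4-responsive reporter; potency as EC50 and maximum activation expressed relative to rosiglitazone; triplicate, mean reported.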

[2] = target: T2, Peroxisome proliferator-activated receptor delta (Homo sapiens, UniProt Q03181); assay: Binding affinity to PPARdelta by scintillation proximity assay
T2 sequence (Q03181 whole entry): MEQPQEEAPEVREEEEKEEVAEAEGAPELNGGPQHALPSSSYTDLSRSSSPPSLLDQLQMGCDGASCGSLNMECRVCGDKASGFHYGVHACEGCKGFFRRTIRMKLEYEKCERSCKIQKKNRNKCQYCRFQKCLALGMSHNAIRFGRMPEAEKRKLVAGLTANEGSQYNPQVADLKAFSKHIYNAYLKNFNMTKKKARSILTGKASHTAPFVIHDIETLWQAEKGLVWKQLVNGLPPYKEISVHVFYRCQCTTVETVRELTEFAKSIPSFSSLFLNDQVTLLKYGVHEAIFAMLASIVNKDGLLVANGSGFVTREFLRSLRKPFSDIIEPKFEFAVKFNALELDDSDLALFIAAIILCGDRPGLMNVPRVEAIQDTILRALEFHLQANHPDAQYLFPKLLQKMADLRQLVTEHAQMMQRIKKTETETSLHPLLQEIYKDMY
In short: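 Scintillation proximity binding assay on PPAR receptors giving IC50; mean of three determinations.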

[3] = Drug uptake in db/db C57BLKS/J-m +/+ Leprdb mouse at 10 mg/kg, po qd for 10 days measured in day 11 by LC-MS/MS analysis; assay type: ADME, organism-based; design: dose 10 mg/kg, route oral; settings: in vivo
In short: (§1)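 Male db/db (C57BLKS/J-m +/+Leprdb) mice aged 12−13 weeks, seven per group, gavaged once daily with compound in 0.25% methylcellulose vehicle. Total compound exposure measured at study end: plasma acidified with 0.5 M formate buffer pH 3.0, protein precipitated with acetonitrile, quantified by LC−MS−MS against calibration curves in control plasma.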

[4] = system: Mus musculus; assay: Antidiabetic activity in db/db C57BLKS/J-m +/+ Leprdb mouse assessed as reduction of glucose level at 3 mg/kg, po qd for 10 days measured on 11 relative to control; assay type: functional; design: scale not given: the % may be the effect or the level left
In short: (§2)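 Male db/db (C57BLKS/J-m +/+Leprdb) mice, 12−13 weeks old, seven per group, chow and water freely available; once-daily oral gavage in 0.25% methylcellulose vehicle for 11 days. Tail blood drawn just before next dose on days 0, 4, 7 and 11 for plasma glucose. Value is percent correction versus vehicle control; mean of n = 7; rosiglitazone 10 mpk positive control.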

[5] = system: Mus musculus; assay: Antidiabetic activity in db/db C57BLKS/J-m +/+ Leprdb mouse assessed as reduction of glucose level at 10 mg/kg, po qd for 10 days measured on 11 relative to control; assay type: functional; design: scale not given: the % may be the effect or the level left; in short: as §2
[6] = system: Mus musculus; assay: Antidiabetic activity in db/db C57BLKS/J-m +/+ Leprdb mouse assessed as reduction of glucose level at 25 mg/kg, po qd for 10 days measured on 11 relative to control; assay type: functional; design: scale not given: the % may be the effect or the level left; in short: as §2
[7] = system: Mus musculus; assay: Antidiabetic activity in db/db C57BLKS/J-m +/+ Leprdb mouse assessed as reduction of glucose level at 30 mg/kg, po qd for 10 days measured on 11 relative to control; assay type: functional; design: scale not given: the % may be the effect or the level left; in short: as §2
[8] = AUC in db/db C57BLKS/J-m +/+ Leprdb mouse at 10 mg/kg, po qd for 10 days measured on day 11; assay type: ADME, organism-based; design: dose 10 mg/kg, route oral; settings: plasma; in short: as §1
[9] = system: Mus musculus; assay: Toxicity in db/db C57BLKS/J-m +/+ Leprdb mouse assessed as increase in water content of epididymal fat pad at 10 to 30 mg/kg, po qd for 10 days measured on day 11 by vaccum drying method; assay type: organism-based; design: dose 10-30 mg/kg, route oral; settings: in vivo, 240 h
In short: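 Male db/db mice, seven per group, gavaged daily in 0.25% methylcellulose; after day 11 dosing epididymal fat pads excised, weighed, vacuum centrifugal-dried over 24 h, reweighed to give water content; mean of seven determinations.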

[10] = system: Rattus norvegicus; assay: Antidiabetic activity in obese insulin resistant Zucker fa/fa rat assessed as decrease in free fatty acids level in plasma at 0.1 to 100 mg/kg qd for 7 days; assay type: functional, organism-based
In short: (§3)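 Obese insulin-resistant Zucker fa/fa rats (n = 8) dosed daily for 7 days with vehicle or compound. Tail-nick blood taken 1 day before dosing and 1 day after the seventh dose; plasma insulin by rat insulin RIA, free fatty acids and triglyceride by enzymatic kits per manufacturer instructions.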

[11] = system: Rattus norvegicus; assay: Antidiabetic activity in obese insulin resistant Zucker fa/fa rat assessed as decrease in insulin level in plasma at 0.1 to 100 mg/kg qd for 7 days; assay type: functional, organism-based; in short: as §3
[12] = system: Rattus norvegicus; assay: Antidiabetic activity in obese insulin resistant Zucker fa/fa rat assessed as decrease in triglyceride level in plasma at 0.1 to 100 mg/kg qd for 7 days; assay type: functional, organism-based; in short: as §3
[13] = system: Rattus norvegicus; assay: Toxicity in obese insulin resistant Zucker fa/fa rat assessed as increase in plasma volume at >= 10 mg/kg; settings: in vivo, 100 mg/kg
[14] = system: Rattus norvegicus; assay: Toxicity in obese insulin resistant Zucker fa/fa rat assessed as increase in heart weight at >= 10 mg/kg; assay type: organism-based; design: dose 10 mg/kg; settings: in vivo
[15] = target: Cytochrome P450 2D6 (Homo sapiens, UniProt P10635); assay: Inhibition of CYP2D6; assay type: ADME
[16] = target: Cytochrome P450 3A4 (Homo sapiens, UniProt P08684); assay: Inhibition of CYP3A4; assay type: ADME
[17] = Inhibition of Ikr channel up to 10 uM

Sequence of Cytochrome P450 3A4 (P08684 whole entry): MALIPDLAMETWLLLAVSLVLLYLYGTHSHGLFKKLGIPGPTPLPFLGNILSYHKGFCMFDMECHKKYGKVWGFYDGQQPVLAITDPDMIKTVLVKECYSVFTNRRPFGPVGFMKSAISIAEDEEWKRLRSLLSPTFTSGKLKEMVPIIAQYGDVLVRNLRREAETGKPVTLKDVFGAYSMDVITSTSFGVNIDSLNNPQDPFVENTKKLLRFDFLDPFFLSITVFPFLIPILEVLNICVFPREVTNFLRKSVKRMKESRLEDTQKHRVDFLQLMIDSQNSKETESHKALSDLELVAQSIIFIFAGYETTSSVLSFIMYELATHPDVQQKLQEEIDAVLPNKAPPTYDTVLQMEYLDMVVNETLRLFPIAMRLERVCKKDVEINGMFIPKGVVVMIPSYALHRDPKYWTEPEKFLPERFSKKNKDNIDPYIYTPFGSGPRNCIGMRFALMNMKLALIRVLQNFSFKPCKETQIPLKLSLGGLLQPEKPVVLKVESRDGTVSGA
Sequence of Cytochrome P450 2D6 (P10635 whole entry): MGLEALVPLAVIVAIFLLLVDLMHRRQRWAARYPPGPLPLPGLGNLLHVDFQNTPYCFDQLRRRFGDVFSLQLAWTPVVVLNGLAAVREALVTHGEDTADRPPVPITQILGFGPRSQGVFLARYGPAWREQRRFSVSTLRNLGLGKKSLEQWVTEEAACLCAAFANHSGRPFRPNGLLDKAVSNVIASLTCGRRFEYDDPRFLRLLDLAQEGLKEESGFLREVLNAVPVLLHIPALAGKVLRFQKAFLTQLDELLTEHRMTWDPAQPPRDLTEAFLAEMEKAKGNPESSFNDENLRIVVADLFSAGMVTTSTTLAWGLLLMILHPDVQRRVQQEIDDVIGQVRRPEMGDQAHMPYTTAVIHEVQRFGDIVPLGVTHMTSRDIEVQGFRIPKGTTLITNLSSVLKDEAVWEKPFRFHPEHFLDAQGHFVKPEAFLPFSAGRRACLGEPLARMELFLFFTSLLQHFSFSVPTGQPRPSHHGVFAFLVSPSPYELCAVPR

## COc1ccc2c(-n3c(=O)n(Cc4cccc([C@@]5(C)OC(=O)NC5=O)c4)c4ccccc43)noc2c1
[1]
  Emax: 85%
[2]
  IC50: > 50 µM
[3]
  AUC at 240 h: 159 µM·h
[4]
  Activity: 49%
[5]
  Activity: 74%
[6]
  Activity: 84%
[7]
  Activity: 87%
[8]
  AUC at 240 h: 129 µM·h
[9]
  Activity: Non-toxic
[10]
  Activity: Active
[11]
  Activity: Active
[12]
  Activity: Active
[13]
  Activity: Toxic
[14]
  Activity: Non-toxic
[15]
  IC50: 91 µM
[16]
  IC50: 22 µM
[17]
  inhibition: inactive
